Laboratory results taken from ChEMBL document CHEMBL4118059, “Hirsutane-Type Sesquiterpenes with Inhibitory Activity of Microglial Nitric Oxide Production from the Red Alga-Derived Fungus Chondrostereum sp. NTOU4196” (J Nat Prod, 2017).

What was measured:
[1] = tested on: BV-2; assay: Antineuroinflammatory activity in mouse BV2 cells assessed as inhibition of LPS-induced nitric oxide production pretreated for 15 mins followed by LPS-stimulation measured after 24 hrs by colorimetric method; type: functional, cell-based
[2] = tested on: BV-2; assay: Antineuroinflammatory activity in mouse BV2 cells assessed as inhibition of LPS-induced nitric oxide production by measuring nitrite levels at 20 uM pretreated for 15 mins followed by LPS-stimulation measured after 24 hrs by colorimetric method (reference value: 15 +/- 1 uM); type: functional
[3] = Cytotoxicity against LPS-induced mouse BV2 cells assessed as cell viability at 20 uM pretreated for 15 mins followed by LPS-stimulation measured after 24 hrs by MTT assay relative to control; type: cell-based, BV-2; conditions: LPS-stimulated BV2 cells, read-out: Activity
Outline: (§1)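 BV-2 cells, LPS-activated, exposed to compounds at 2–20 μM. Viability was measured by MTT assay and expressed as mean ± SD of three independent experiments.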

[4] = tested on: BV-2; assay: Antineuroinflammatory activity in mouse BV2 cells assessed as inhibition of LPS-induced nitric oxide production at 5 uM pretreated for 15 mins followed by LPS-stimulation measured after 24 hrs by colorimetric method relative to control; type: functional
[5] = Cytotoxicity against LPS-induced mouse BV2 cells assessed as cell viability at 2 uM pretreated for 15 mins followed by LPS-stimulation measured after 24 hrs by MTT assay relative to control; type: cell-based, BV-2; conditions: LPS-stimulated BV2 cells, read-out: Activity; outline: as §1
[6] = Cytotoxicity against LPS-induced mouse BV2 cells assessed as cell viability at 5 uM pretreated for 15 mins followed by LPS-stimulation measured after 24 hrs by MTT assay relative to control; type: cell-based, BV-2; conditions: LPS-stimulated BV2 cells, read-out: Activity; outline: as §1
[7] = Cytotoxicity against LPS-induced mouse BV2 cells assessed as cell viability at 10 uM pretreated for 15 mins followed by LPS-stimulation measured after 24 hrs by MTT assay relative to control; type: cell-based, BV-2; conditions: LPS-stimulated BV2 cells, read-out: Activity; outline: as §1
[8] = tested on: BV-2; assay: Antineuroinflammatory activity in mouse BV2 cells assessed as inhibition of LPS-induced nitric oxide production at 20 uM pretreated for 15 mins followed by LPS-stimulation measured after 24 hrs by colorimetric method relative to control; type: functional

Compound | Activity [2] [µM] | viability at 24 h, 20 µM [3] [%] | viability at 24 h, 10 µM [7] [%] | also measured
COc1cc(/C=C/C(=O)CC(=O)/C=C/c2ccc(O)c(OC)c2)ccc1O [CURCUMIN] | – | – | – | IC50 [1]: 6 µM
C[C@@H]1[C@@H](O)C[C@]2(O)[C@H](O)[C@H]3CC(C)(C)C[C@H]3[C@]12C | 12 | 83 | – | –
C=C1C(=O)C=C2C=C3[C@@H](O)C(C)(C)C[C@@]3(O)[C@]12C | 8 | 39 | 77 | inhibition [1]: Dose-dependent effect; inhibition at 5 µM [4]: 53%; viability at 24 h, 2 µM [5]: 94%; viability at 24 h, 5 µM [6]: 87%
C[C@H]1[C@H](O)C[C@@]2(O)C[C@]3(O)CC(C)(C)C[C@@H]3[C@@]12C | 13 | – | – | –
C=C1C(=O)C[C@@]2(OC)C[C@]3(O)CC(C)(C)C[C@@H]3[C@]12C | 4 | 11 | 11 | viability at 24 h, 2 µM [5]: 47%; viability at 24 h, 5 µM [6]: 30%
C=C1[C@H](O)C[C@]2(O)C[C@]3(O)CC(C)(C)C[C@]3(O)[C@]12C | 8 | 67 | 73 | inhibition [1]: Dose-dependent effect; inhibition at 20 µM [8]: 47%; viability at 24 h, 2 µM [5]: 93%; viability at 24 h, 5 µM [6]: 82%
C[C@@H]1[C@@H](O)C[C@]2(O)[C@H](O)C3=CC(C)(C)C[C@H]3[C@]12C | 14 | 87 | – | –
C[C@H]1C(=O)C[C@]2(O)C[C@@]3(O)CC(C)(C)C[C@H]3[C@]12C | 11 | – | – | –
C[C@@H]1C(=O)C[C@]2(O)C[C@@]3(O)CC(C)(C)C[C@H]3[C@]12C | 12 | 83 | – | –
C[C@H]1C(=O)C=C2C=C3C(=O)C(C)(C)C[C@@]3(O)[C@@]21C | 4 | 11 | 23 | –
C=C1C(=O)C[C@]2(O)[C@H](O)C3=C(CC(C)(C)C3=O)[C@]12C | 10 | 69 | 89 | viability at 24 h, 2 µM [5]: 95%; viability at 24 h, 5 µM [6]: 95%
C[C@@H]1[C@@H](O)C[C@]2(O)CC3=C(CC(C)(C)C3=O)[C@]12C | 11.6 | 97 | – | –
C=C1C(=O)C=C2C[C@@]3(O)CC(C)(C)C[C@H]3[C@]12C | 4 | 12 | 22 | –
C[C@H]1C(=O)C=C2C=C3[C@@H](O)C(C)(C)C[C@@]3(O)[C@@]21C | 12 | 71 | – | –
C[C@H]1[C@@H](O)C[C@]2(O)C[C@@]3(O)CC(C)(C)C[C@H]3[C@]12C | 13 | – | – | –
C[C@@H]1[C@@H](O)C[C@]2(O)C=C3C(=CC(C)(C)[C@@H]3O)[C@]12C | 11 | 93 | – | –
